In one test the test system is HCT-8. Description: In vitro cytotoxicity against HCT-8 human colon carcinoma cells. The class given is functional. The note with it: read-out: ID50 (the source's name). The procedure, abridged: (§1)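 Cultured L1210 murine leukemia or HCT-8 human colon carcinoma cells were incubated with drug for 70 h. ID50 is the drug concentration (nM) that reduced cell number to 50% of untreated controls.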

For test [1], the system named is L1210. Nature of the test: In vitro cytotoxicity against L1210 leukemia cells. To be noted: Mus musculus, read-out: ID50 (the source's name). The class given is functional. The procedure, abridged:
as §1

Test [2] has as its system P388. Description: Evaluated in vivo against P388 leukemia cells ( percent increase in life span of treated animals over that of control groups of tumor bearing untreated animals.); k = no activity at all dose levels up to acutely toxic ones. To be noted: Mus musculus. The test is classed as functional, organism-based. The procedure, abridged:
(§2)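 Mice received 10⁶ P388 leukemia cells i.p. Drug was dissolved in 0.1 mL of 30% v/v ethanol/water and given i.p. on days 1, 5 and 9 after inoculation. The optimal dose is expressed in mg/kg per day.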

A further test relates to Mus musculus. Description: In vivo optimal i.p. dose administered on days 1, 5, and 9 after i.p. inoculation of (10E6) P388 leukemia cells. The test is classed as functional. The procedure, abridged:
as §2

Test [3] has as its system P388. Nature of the test: Evaluated in vivo against P388 leukemia cells ( percent increase in life span of treated animals over that of control groups of tumor bearing untreated animals.). The class given is functional, Mus musculus.
Test [4] relates to L1210. Nature of the test: In vitro cytotoxicity against L1210 leukemia cells. The test is classed as functional. To be noted: Mus musculus, read-out: ID50 (the source's name). The procedure, abridged:
as §1

In the case of `COc1ccc2nc3c(C(=O)NCCN(C)C)cccc3c(N)c2c1`, the IC50 in the test with HCT-8 turned out to be 600 nM; in the test on L1210 [1], 670 nM. Further, in the test on P388 [2], the ILS – broadly, the gain in survival time of treated over control animals, in per cent – was “No activity”. Further, in the test with Mus musculus, the OD was 13.3 mg/kg/day.

Take `CN(C)CCNC(=O)c1cccc2c(N)c3cc(Cl)ccc3nc12`: the IC50 worked out at 485 nM in the test on HCT-8 and 722 nM in the test with L1210 [1]. In addition, the ILS entry in the test on P388 [2] is “No activity”. Also, the OD with Mus musculus was found to be 13.3 mg/kg/day.

As to `Cc1ccc2nc3c(C(=O)NCCN(C)C)cccc3c(N)c2c1`, in the test on HCT-8, the IC50 came out at 485 nM. For the same compound, the ILS result in the test with P388 [2] was “No activity”. The compound also came in with an OD in the test with Mus musculus of 13.3 mg/kg/day.

In the case of `COc1cccc2nc3c(C(=O)NCCN(C)C)cccc3c(N)c12`, the IC50 with HCT-8 amounted to 486 nM; with L1210 [1], 220 nM. The ILS result with P388 [2] is “No activity”. The OD with Mus musculus was 45 mg/kg/day.

For `COc1ccc2c(N)c3cccc(C(=O)NCCN(C)C)c3nc2c1`, in the test with P388 [2], the ILS result is “No activity”. The OD with Mus musculus came to 8.9 mg/kg/day.

Regarding `CN(C)CCNC(=O)c1cccc2c(N)c3c(Cl)cccc3nc12`, the values for the IC50 with HCT-8 and in the test on L1210 [1] were 360 nM and 250 nM, respectively. Also, the ILS entry in the test with P388 [2] was “No activity”. Also, the OD with Mus musculus came out at 20 mg/kg/day.

As for `COc1ccc2c(N)c3ccccc3nc2c1C(=O)NCCN(C)C`, the figures for the IC50 in the test on HCT-8 and in the test with L1210 [1] were 780 nM and 300 nM, respectively. Also, the ILS entry with P388 [2] was “No activity”. In the test with Mus musculus, the OD stood at 20 mg/kg/day.

With `CN(C)CCNC(=O)c1cc(Cl)cc2c(N)c3ccccc3nc12`, the results for the IC50 in the test on HCT-8 and in the test with L1210 [1] were 325 nM and 300 nM, respectively. Also, the ILS entry in the test on P388 [2] was “No activity”. The same compound gave an OD in the test with Mus musculus of 20 mg/kg/day.

For the compound `COc1cccc2c(N)c3cccc(C(=O)NCCN(C)C)c3nc12`, the IC50 in the test on HCT-8 was determined as 89 nM; in the test with L1210 [1], 4.3 nM. Besides, the ILS in the test on P388 [3] stood at 81%. The OD in the test with Mus musculus was found to be 3.9 mg/kg/day.

For the compound `Cc1ccc2c(N)c3cccc(C(=O)NCCN(C)C)c3nc2c1`, in the test on HCT-8, the IC50 is 120 nM. Moreover, in the test on P388 [3], the ILS is recorded as 20%. Besides, the OD in the test with Mus musculus came to 2.6 mg/kg/day.

As to `CN(C)CCNC(=O)c1cccc2c(N)c3ccc(Cl)cc3nc12`, the values for the IC50 in the test with HCT-8 and in the test on L1210 [1] were 245 nM and 105 nM, respectively. Besides, in the test on P388 [2], the ILS entry was “No activity”. For the same compound, the OD in the test on Mus musculus stood at 8.9 mg/kg/day.

In the case of `CN(C)CCNC(=O)c1ccc(Cl)c2c(N)c3ccccc3nc12`, the IC50 in the test on HCT-8 was determined as 360 nM; in the test on L1210 [1], 4.8 nM. In the test with P388 [3], this compound displayed an ILS of 29%. In the test on Mus musculus, this compound showed an OD of 8.9 mg/kg/day.

Consider `Cc1cccc2c(N)c3cccc(C(=O)NCCN(C)C)c3nc12`, for which the IC50 was 11 nM with HCT-8 and 0.47 nM with L1210 [1]. The compound also registered an ILS with P388 [3] of 107%. Moreover, the OD in the test with Mus musculus came out at 2.6 mg/kg/day.

For the compound `CN(C)CCNC(=O)c1cccc2c(N)c3cccc(Cl)c3nc12`, the IC50 in the test on HCT-8 came out at 33 nM; in the test with L1210 [1], 2.9 nM. Also, the ILS in the test with P388 [3] is given as 81%. For the same compound, in the test on Mus musculus, the OD was 2.6 mg/kg/day.

Take `COc1ccc(C(=O)NCCN(C)C)c2nc3ccccc3c(N)c12`: the IC50 in the test with HCT-8 was found to be 19 nM; with L1210 [1], 0.55 nM. Moreover, the ILS in the test with P388 [3] came out at 27%. This compound also returned an OD with Mus musculus of 8.9 mg/kg/day.

Regarding `Cc1cccc2nc3c(C(=O)NCCN(C)C)cccc3c(N)c12`, the IC50 in the test on HCT-8 came to 250 nM; in the test on L1210 [1], 340 nM. For the same compound, the ILS result in the test on P388 [2] was “No activity”. In addition, the OD with Mus musculus stood at 8.9 mg/kg/day.

With `COc1cc(C(=O)NCCN(C)C)c2nc3ccccc3c(N)c2c1`, the IC50 in the test on HCT-8 was 32 nM; with L1210 [1] it was 2.9 nM. In the test with P388 [3], this compound displayed an ILS of 72%. The OD in the test on Mus musculus turned out to be 5.9 mg/kg/day.

As to `CN(C)CCNC(=O)c1cccc2c(N)c3ccccc3nc12`, the IC50 amounted to 66 nM in the test with HCT-8 and 15 nM in the test with L1210 [4]. The compound further came in with an OD in the test with Mus musculus of 4.5 mg/kg/day.

Turning to `Cc1cc(C(=O)NCCN(C)C)c2nc3ccccc3c(N)c2c1`, the IC50 in the test on HCT-8 is 425 nM; in the test on L1210 [1], 590 nM. In the test with P388 [2], the ILS result was “No activity”. The compound further gave an OD with Mus musculus of 30 mg/kg/day.
